In ChEMBL document CHEMBL5370680, “Design and Biological Evaluation of Piperazine-Bearing Nitrobenzamide Hypoxia/GDEPT Prodrugs: The Discovery of CP-506” (ACS Med Chem Lett, 2023):

System: not listed separately
Test: Selectivity ratio of IC50 for antiproliferative activity against wild type human NCI-H1299 cells to IC50 for antiproliferative activity against human NCI-H1299 cells expressing AKR1C3
Format: functional
Conditions: time 4 hrs
Outline: (§1)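 Ratio of mean IC50 in non-transfected wild-type cells to mean IC50 in the AKR1C3- or NfsA_Ec-transfected line. IC50 is from a 4 h prodrug exposure and 5 days' regrowth.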

Q: With `CS(=O)(=O)OCCN(CCBr)c1c(C(=O)NCCO)cc([N+](=O)[O-])cc1[N+](=O)[O-]` as the compound, how does the “Ratio IC50” value read?
A: 15

System: NCI-H1299
Test: Antiproliferative activity against human NCI-H1299 cells expressing NfsA of Escherichia coli assessed as cell growth inhibition measured after 4 hrs
Format: functional
Conditions: NCI-H1299, 4 h
Outline: (§2)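 Monolayer antiproliferative assay using wild-type cells and isogenic lines transfected with AKR1C3 or E. coli NfsA. Cells exposed to prodrug for 4 h, then regrown for 5 days. IC50 is 50% growth inhibition versus untreated controls. Mean values reported, CV <20%.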

Q: Which IC50 does the source give for `CS(=O)(=O)OCCN(CCBr)c1c(C(=O)NCCO)cc([N+](=O)[O-])cc1[N+](=O)[O-]` here?
A: 0.048 µM

System: SiHa
Test: Antiproliferative activity against human SiHa cells assessed as inhibition of cell growth incubated for 4 hrs under anoxic condition and measured after 5 days regrowth under aerobic condition
Format: functional, cell-based
Conditions: not given
Outline: (§3)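 Low-density monolayer antiproliferative assay. Cells exposed to prodrug for 4 h under aerobic or anoxic conditions, then regrown aerobically for 5 days. IC50 is the concentration giving 50% growth inhibition versus untreated controls. Mean values reported, CV <20%.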

Q: For `CS(=O)(=O)OCCN(CCBr)c1c(C(=O)NCCO)cc([N+](=O)[O-])cc1[N+](=O)[O-]`, which IC50 is on record?
A: 2.7 µM

System: HCT-116
Test: Antiproliferative activity against human HCT-116 cells in three-dimensional cell culture multicellular layer expressing NfsA of Escherichia coli assessed as fold change in plating efficiency at 10 uM
Format: functional
Conditions: not given
Outline: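 Mixed MCLs of wild-type HCT116 with 3% NfsA_Ec-expressing cells, against 100% wild-type MCLs, exposed to 10 μM prodrug. Clonogenic plating efficiency measured. Fold change is the plating-efficiency ratio between wild-type and transfected MCLs. ≥3 independent experiments.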

Q: For `CS(=O)(=O)OCCN(CCBr)c1c(C(=O)NCCO)cc([N+](=O)[O-])cc1[N+](=O)[O-]`, which “fold change (FC)” value is on record?
A: 29

System: HCT-116
Test: Antiproliferative activity against wild type human HCT-116 cells assessed as cell growth inhibition measured after 4 hrs
Format: functional, cell-based
Conditions: HCT-116, 4 h
Outline: as §2

Q: For `CS(=O)(=O)OCCN(CCBr)c1c(C(=O)NCCO)cc([N+](=O)[O-])cc1[N+](=O)[O-]`, which IC50 is on record?
A: 66 µM

System: NCI-H1299
Test: Antiproliferative activity against wild type human NCI-H1299 cells assessed as cell growth inhibition measured after 4 hrs
Format: functional, cell-based
Conditions: NCI-H1299, 4 h
Outline: as §2

Q: Which IC50 does the source give for `CS(=O)(=O)OCCN(CCBr)c1c(C(=O)NCCO)cc([N+](=O)[O-])cc1[N+](=O)[O-]` here?
A: 114 µM

System: not listed separately
Test: Selectivity ratio of IC50 for antiproliferative activity against wild type human HCT-116 cells to IC50 for antiproliferative activity against human HCT-116 cells expressing NfsA of Escherichia coli
Format: functional
Conditions: time 4 hrs
Outline: as §1

Q: With `CS(=O)(=O)OCCN(CCBr)c1c(C(=O)NCCO)cc([N+](=O)[O-])cc1[N+](=O)[O-]` as the compound, how does the “Ratio IC50” value read?
A: 4125

System: not listed separately
Test: (§4) Selectivity ratio of IC50 for antiproliferative activity against human SiHa cells assessed as inhibition of cell growth under aerobic condition to IC50 for antiproliferative activity against human SiHa cells assessed as inhibition of cell growth under anoxic condition
Format: functional
Conditions: not given
Outline: (§5)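 Hypoxic cytotoxicity ratio is aerobic IC50 divided by anoxic IC50. Each IC50 comes from a 4 h drug exposure under aerobic or anoxic conditions, followed by 5 days' aerobic regrowth, relative to untreated controls.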

Q: For `CS(=O)(=O)OCCN(CCBr)c1c(C(=O)NCCO)cc([N+](=O)[O-])cc1[N+](=O)[O-]`, which “Ratio IC50” value is on record?
A: 7

System: HCT-116
Test: Antiproliferative activity against human HCT-116 cells assessed as inhibition of cell growth incubated for 4 hrs under aerobic condition and measured after 5 days regrowth under aerobic condition
Format: functional, cell-based
Conditions: not given
Outline: as §3

Q: With `CS(=O)(=O)OCCN(CCBr)c1c(C(=O)NCCO)cc([N+](=O)[O-])cc1[N+](=O)[O-]` as the compound, how does the IC50 read?
A: 38 µM

System: not listed separately
Test: Selectivity ratio of IC50 for antiproliferative activity against wild type human NCI-H1299 cells to IC50 for antiproliferative activity against human NCI-H1299 cells expressing NfsA of Escherichia coli
Format: functional
Conditions: time 4 hrs
Outline: as §1

Q: Which “Ratio IC50” value does the source give for `CS(=O)(=O)OCCN(CCBr)c1c(C(=O)NCCO)cc([N+](=O)[O-])cc1[N+](=O)[O-]` here?
A: 2375

System: not listed separately
Test: as §4, with “HCT-116” for “SiHa”, “cells overexpressing cytochrome P450 oxidoreductase” for “cells”
Format: functional
Conditions: not given
Outline: as §5

Q: For `CS(=O)(=O)OCCN(CCBr)c1c(C(=O)NCCO)cc([N+](=O)[O-])cc1[N+](=O)[O-]`, which “Ratio IC50” value is on record?
A: 293

System: not listed separately
Test: Octanol/water partition coefficient, log D of the compound at pH 7.4
Format: physicochemical
Conditions: not given
Outline: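 Octanol–water partition coefficient by shake-flask method at pH 7.4.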

Q: Which logD does the source give for `CS(=O)(=O)OCCN(CCBr)c1c(C(=O)NCCO)cc([N+](=O)[O-])cc1[N+](=O)[O-]` here?
A: 1

System: NCI-H1299
Test: Antiproliferative activity against human NCI-H1299 cells expressing AKR1C3 assessed as cell growth inhibition measured after 4 hrs
Format: functional, cell-based
Conditions: NCI-H1299, 4 h
Outline: as §2

Q: Which IC50 does the source give for `CS(=O)(=O)OCCN(CCBr)c1c(C(=O)NCCO)cc([N+](=O)[O-])cc1[N+](=O)[O-]` here?
A: 7.4 µM

System: HCT-116
Test: Antiproliferative activity against human HCT-116 cells expressing AKR1C3 assessed as cell growth inhibition measured after 4 hrs
Format: functional, cell-based
Conditions: HCT-116, 4 h
Outline: as §2

Q: For `CS(=O)(=O)OCCN(CCBr)c1c(C(=O)NCCO)cc([N+](=O)[O-])cc1[N+](=O)[O-]`, which IC50 is on record?
A: 1.1 µM

System: not listed separately
Test: Selectivity ratio of IC50 for antiproliferative activity against human HCT-116 cells assessed as inhibition of cell growth under aerobic condition to IC50 for antiproliferative activity against human HCT-116 cells assessed as inhibition of cell growth under anoxic condition
Format: functional
Conditions: not given
Outline: as §5

Q: Which “Ratio IC50” value does the source give for `CS(=O)(=O)OCCN(CCBr)c1c(C(=O)NCCO)cc([N+](=O)[O-])cc1[N+](=O)[O-]` here?
A: 15

System: HCT-116
Test: Antiproliferative activity against human HCT-116 cells overexpressing cytochrome P450 oxidoreductase assessed as inhibition of cell growth incubated for 4 hrs under anoxic condition and measured after 5 days regrowth under aerobic condition
Format: functional, cell-based
Conditions: not given
Outline: as §3

Q: For `CS(=O)(=O)OCCN(CCBr)c1c(C(=O)NCCO)cc([N+](=O)[O-])cc1[N+](=O)[O-]`, which IC50 is on record?
A: 0.14 µM

System: not listed separately
Test: Selectivity ratio of IC50 for antiproliferative activity against wild type human HCT-116 cells to IC50 for antiproliferative activity against human HCT-116 cells expressing AKR1C3
Format: functional
Conditions: time 4 hrs
Outline: as §1

Q: With `CS(=O)(=O)OCCN(CCBr)c1c(C(=O)NCCO)cc([N+](=O)[O-])cc1[N+](=O)[O-]` as the compound, how does the “Ratio IC50” value read?
A: 60

System: SiHa
Test: Antiproliferative activity against human SiHa cells assessed as inhibition of cell growth incubated for 4 hrs under aerobic condition and measured after 5 days regrowth under aerobic condition
Format: functional, cell-based
Conditions: not given
Outline: as §3

Q: Which IC50 does the source give for `CS(=O)(=O)OCCN(CCBr)c1c(C(=O)NCCO)cc([N+](=O)[O-])cc1[N+](=O)[O-]` here?
A: 19 µM

System: HCT-116
Test: Antiproliferative activity against human HCT-116 cells in three-dimensional cell culture multicellular layer expressing AKR1C3 assessed as fold change in plating efficiency at 10 uM
Format: functional
Conditions: not given
Outline: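 100% AKR1C3-expressing HCT116 MCLs, against wild-type HCT116 MCLs, exposed to 10 μM prodrug. Clonogenic plating efficiency measured. Fold change is the plating-efficiency ratio between wild-type and transfected MCLs. ≥3 independent experiments.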

Q: Which “fold change (FC)” value does the source give for `CS(=O)(=O)OCCN(CCBr)c1c(C(=O)NCCO)cc([N+](=O)[O-])cc1[N+](=O)[O-]` here?
A: 100500

System: HCT-116
Test: Antiproliferative activity against human HCT-116 cells overexpressing cytochrome P450 oxidoreductase assessed as inhibition of cell growth incubated for 4 hrs under aerobic condition and measured after 5 days regrowth under aerobic condition
Format: functional, cell-based
Conditions: not given
Outline: as §3

Q: Which IC50 does the source give for `CS(=O)(=O)OCCN(CCBr)c1c(C(=O)NCCO)cc([N+](=O)[O-])cc1[N+](=O)[O-]` here?
A: 41 µM

System: HCT-116
Test: Antiproliferative activity against human HCT-116 cells assessed as inhibition of cell growth incubated for 4 hrs under anoxic condition and measured after 5 days regrowth under aerobic condition
Format: functional, cell-based
Conditions: not given
Outline: as §3

Q: With `CS(=O)(=O)OCCN(CCBr)c1c(C(=O)NCCO)cc([N+](=O)[O-])cc1[N+](=O)[O-]` as the compound, how does the IC50 read?
A: 2.5 µM

System: HCT-116
Test: Antiproliferative activity against human HCT-116 cells expressing NfsA of Escherichia coli assessed as cell growth inhibition measured after 4 hrs
Format: functional
Conditions: HCT-116, 4 h
Outline: as §2

Q: For `CS(=O)(=O)OCCN(CCBr)c1c(C(=O)NCCO)cc([N+](=O)[O-])cc1[N+](=O)[O-]`, which IC50 is on record?
A: 0.016 µM
